The values below come from ChEMBL document CHEMBL3271964, “Synthesis and biological activity of new 2-nitroimidazole derivatives” (J Med Chem, 1978).

The term MIC denotes the least concentration at which growth counts as inhibited. Lower therefore signals a more susceptible organism. Usually LD50 stands for the dose expected to kill half of the subjects tested. Low values mean greater toxicity, high ones lower toxicity. As usually defined, the ED50 is the dose that gives a 50% effect, or the effect in half of the subjects.

The test system of series [1] is Trichomonas vaginalis. The series is described as follows: Antimicrobial activity against Trichomonas vaginalis infected in po dosed mouse relative to metronidazole. The format is functional. The gist of the method:
(§1)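 Mice infected subcutaneously, then dosed orally. Vehicle depended on compound: suspension in aqueous 0.75% sodium carboxymethylcellulose, DMF-H₂O, DMF-phosphate buffer pH 7.38, or water. ED₅₀ determined, with metronidazole run in parallel. The relative value is ED₅₀ (test) / ED₅₀ (metronidazole).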

For series [2], the system named is Trichomonas vaginalis. The experiment in a line: Antimicrobial activity against Trichomonas vaginalis by broth dilution method. It counts as functional. For orientation: In broth dilution the organism is exposed to a series of concentrations in liquid medium.
Another series concerns Clostridium perfringens. The series is described as follows: Antimicrobial activity against Clostridium perfringens ISS 30543 by broth dilution method. The format is functional.
A further series deals with Staphylococcus aureus. The experiment in a line: Antimicrobial activity against Staphylococcus aureus Tour by microtitre method. It counts as functional.
Series [3] in a line: Acute toxicity in po dosed mouse. It counts as organism-based. Particulars: in vivo. The gist of the method: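 Acute toxicity in mice by the oral route. Compounds were given as suspensions in aqueous 0.5% Methocel 90-HG.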
In another series the test system is Streptococcus pyogenes. The series is described as follows: Antimicrobial activity against Streptococcus pyogenes C 203 by microtitre method. It counts as functional.
Series [4] deals with Trichomonas vaginalis. The series is described as follows: Antimicrobial activity against Trichomonas vaginalis infected in po dosed mouse. The format is functional. The gist of the method: as §1
For series [5], the system named is Mycoplasmoides gallisepticum. The series is described as follows: Antimicrobial activity against Mycoplasma gallisepticum S6 Weybridge by broth dilution method. The format is functional.
Series [6] in a line: Therapeutic index, ratio of LD50 for po dosed mouse to ED50 for Trichomonas vaginalis infected in po dosed mouse. The format is organism-based. Particulars: in vivo, read-out: Ratio LD50/ED50. The gist of the method:
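Ratio of two mouse values, both dosed orally. The LD50 comes from acute toxicity, with compounds suspended in aqueous 0.5% Methocel 90-HG. The ED50 comes from subcutaneous T. vaginalis infection treated orally. The ED50 vehicle varied by compound: suspension in aqueous 0.75% sodium carboxymethylcellulose, DMF-H2O, DMF-phosphate buffer pH 7.38, or H2O.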

For a further series, the system named is Mus musculus. The experiment in a line: Toxicity in CF1 mouse assessed as change in sleeping time at 1 mg/kg, po administered 30 mins prior to hexobarbital sodium challenge relative to vehicle-treated control. The format is organism-based. Further details: dose 1 mg/kg, route oral. The note with it: in vivo, 0.5 h.

≈ marks a conversion by molar mass, not a printed value.

Take `COC(C)(C)c1cnc([N+](=O)[O-])n1C`: the “Ratio ED50” value in the series on Trichomonas vaginalis [1] is given as 0.81. The minimal inhibitory concentration (MIC) against Trichomonas vaginalis [2] was 5 µg/mL (≈ 25.1 µM); with Clostridium perfringens, 5 µg/mL (≈ 25.1 µM); against Staphylococcus aureus, over 100 µg/mL; with Streptococcus pyogenes, over 100 µg/mL; in series [5], over 100 µg/mL. In addition, the LD50 in series [3] is 805 mg/kg. For the same compound, the ED50 in the series with Trichomonas vaginalis [4] stood at 8.12 mg/kg. Further, the selectivity ratio in series [6] stood at 99.

On to `CN(C)CCCN1c2ccccc2Sc2ccc(Cl)cc21.Cl` [CHLORPROMAZINE HYDROCHLORIDE], for which the Activity in the series on Mus musculus stood at 57.7%.

On to `CC(CO)c1cnc([N+](=O)[O-])n1C` (stereo unspecified), for which the “Ratio ED50” value in the series with Trichomonas vaginalis [1] is over 0.7. Also, the minimal inhibitory concentration (MIC) against Trichomonas vaginalis [2] is 25 µg/mL (≈ 135 µM); in the series on Clostridium perfringens, 0.8 µg/mL (≈ 4.32 µM); with Staphylococcus aureus it was 25 µg/mL (≈ 135 µM); with Streptococcus pyogenes, 200 µg/mL (≈ 1080 µM); in [5], 50 µg/mL (≈ 270 µM). For the same compound, the ED50 in the series with Trichomonas vaginalis [4] was over 10 mg/kg.

As for `Cn1c(C(C)(C)OC(=O)Nc2ccccc2)cnc1[N+](=O)[O-]`, the “Ratio ED50” value in the series with Trichomonas vaginalis [1] worked out at 2.88. Further, the minimal inhibitory concentration (MIC) with Trichomonas vaginalis [2] is 100 µg/mL (≈ 329 µM); with Clostridium perfringens, 3.1 µg/mL (≈ 10.2 µM); in the series on Staphylococcus aureus, over 100 µg/mL; in the series on Streptococcus pyogenes, over 100 µg/mL; in series [5] it was 25 µg/mL (≈ 82.2 µM). Moreover, the ED50 in the series on Trichomonas vaginalis [4] was determined as 28.8 mg/kg.

On to `Cn1c(C(C)(C)OC(N)=O)cnc1[N+](=O)[O-]`, for which the “Ratio ED50” value in the series on Trichomonas vaginalis [1] was 0.4. The MIC was 10 µg/mL (≈ 43.8 µM) against Trichomonas vaginalis [2]; 10 µg/mL (≈ 43.8 µM) in the series with Clostridium perfringens; over 100 µg/mL in the series on Staphylococcus aureus; 100 µg/mL (≈ 438 µM) against Streptococcus pyogenes; over 100 µg/mL in [5]. This compound also gave a 50% lethal dose (LD50) in [3] of 900 mg/kg. It took a dose of 5.74 mg/kg to reach the 50% effect level with Trichomonas vaginalis [4] (ED50). Besides, the selectivity ratio in [6] turned out to be 156.

On to `Cn1c(C(C)(C)O)cnc1[N+](=O)[O-]`, for which the “Ratio ED50” value with Trichomonas vaginalis [1] was 0.28. Besides, the minimum inhibitory concentration (MIC) in the series on Trichomonas vaginalis [2] was 25 µg/mL (≈ 135 µM); against Clostridium perfringens, 25 µg/mL (≈ 135 µM); in the series with Staphylococcus aureus, 100 µg/mL (≈ 540 µM); against Streptococcus pyogenes, over 300 µg/mL; in [5] it was 40 µg/mL (≈ 216 µM). The compound further had an ED50 with Trichomonas vaginalis [4] of 1.65 mg/kg. Further, in series [6], the selectivity ratio was 423.
